In brackets after ≈: the same amount, converted by molar mass. Activity calls are given as the source filed them. Unless noted, no cut-off for these calls is given here.
Key:
[1] = biological target: T1, tRNA (guanine-N(1)-)-methyltransferase (Pseudomonas aeruginosa (strain ATCC 15692 / DSM 22644 / CIP 104116 / JCM14847 / LMG 12228 / 1C / PRS 101 / PAO1), UniProt Q9HXQ1); experiment: Inhibition of Pseudomonas aeruginosa tRNA (guanine(37)-N1)-methyltransferase (Leu5 to Asp25 residues) expressed in Escherichia coli BL21 (DE3) Rosetta T1R cells assessed as reduction in S-adenosyl-L-homocysteine production preincubated for 15 mins followed by 1.5 uM of tRNALeu(CAG) substrate and SAM addition and measured after 45 mins by MTase-Glo assay
T1 sequence (Q9HXQ1 whole entry): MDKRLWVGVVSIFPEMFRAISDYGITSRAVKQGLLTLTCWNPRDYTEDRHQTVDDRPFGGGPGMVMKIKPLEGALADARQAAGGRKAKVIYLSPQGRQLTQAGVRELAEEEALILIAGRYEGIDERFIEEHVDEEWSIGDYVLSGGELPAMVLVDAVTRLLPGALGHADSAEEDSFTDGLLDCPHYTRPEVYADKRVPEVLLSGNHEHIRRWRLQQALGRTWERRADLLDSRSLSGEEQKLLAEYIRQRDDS
Method in brief: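 MTase-Glo luminescence assay. 8 nM TrmD preincubated 15 min at ambient temperature with serially diluted inhibitor (0–500 μM) in 50 mM Tris-HCl pH 8.0, 80 mM NaCl, 1 mM MgCl2, 0.5 mM DTT, 0.01% Triton X-100. Reaction with 2 μM SAM and tRNALeu(CAG), 45 min at 37 °C. Detection 30 min in the dark, SAH read against a standard curve. IC50 by nonlinear regression. Two independent experiments in duplicate.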

Staphylococcus aureus [2] = experiment: Antibacterial activity against methicillin-resistant Staphylococcus aureus ATCC 43300 at 100 uM incubated for 24 hrs; format: functional, organism-based
Method in brief: (§1)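 Single-concentration growth screen: 100 μM test compound with log-phase bacteria at about 5×10^5 cells/mL. Incubation 24 h at 37 °C. Growth read by OD600 and given as percent of untreated control. MRSA was grown in cation-adjusted Mueller–Hinton broth. M. smegmatis was grown in complete Middlebrook 7H9. Ampicillin and kanamycin served as positive controls.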

Enterococcus faecalis [3] = experiment: Antibacterial activity against Enterococcus faecalis ATCC 51299 at 100 uM incubated for 24 hrs; format: functional, organism-based
Method in brief: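 Single-concentration screen in brain heart infusion broth. Log-phase cells at ~5×10^5 cells/mL were grown with 100 μM compound for 24 h at 37 °C. Growth was read as OD600 and expressed as a percentage of untreated wells. DMSO and blank controls were included.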

Streptococcus pneumoniae [4] = experiment: Antibacterial activity against Streptococcus pneumoniae ATCC 49619 at 100 uM incubated for 24 hrs; format: functional, organism-based
Method in brief: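 Single 100 μM screen in MH medium with 3% defibrinated sheep blood at 37 °C under 5% CO2, ~5×10^5 cells/mL, 24 h.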

[5] = tested on: Mycolicibacterium smegmatis; experiment: Antibacterial activity against Mycolicibacterium smegmatis MC2 155 at 100 uM incubated for 24 hrs; format: functional, organism-based; method in brief: as §1
[6] = tested on: Mycobacterium tuberculosis; experiment: Antibacterial activity against Mycobacterium tuberculosis ATCC 27294 at 100 uM incubated for 7 days; format: functional, organism-based
Pseudomonas aeruginosa [7] = experiment: Antibacterial activity against Pseudomonas aeruginosa PA14 incubated for 24 hrs by serial broth microdilution method; format: functional, organism-based
Method in brief: (§2)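 Log-phase cultures from four colonies grown overnight at 37 °C, inoculated at ~5×10^5 cells/mL in cation-adjusted Mueller–Hinton broth with serially diluted compound. Grown 24 h at 37 °C, then OD600 read. MIC50/MIC90 are the concentrations giving 50%/90% growth inhibition relative to drug-free controls. Two independent experiments in duplicate.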

Acinetobacter baumannii [8] = experiment: Antibacterial activity against Acinetobacter baumannii ATCC 17961 incubated for 24 hrs by serial broth microdilution method; format: functional; conditions: ATCC 17961, 24 h; method in brief: as §2
Klebsiella pneumoniae [9] = experiment: Antibacterial activity against Klebsiella pneumoniae ATCC 13883 incubated for 24 hrs by serial broth microdilution method; format: functional, organism-based; method in brief: as §2
Salmonella enteritidis [10] = experiment: Antibacterial activity against Salmonella enteritidis ATCC 13076 incubated for 24 hrs by serial broth microdilution method; format: functional; conditions: Salmonella enterica subsp. enterica serovar Enteritidis; method in brief: as §2
Escherichia coli [11] = experiment: Antibacterial activity against Escherichia coli BW25113 incubated for 24 hrs by serial broth microdilution method; format: functional, organism-based; method in brief: as §2
Staphylococcus aureus [12] = experiment: Antibacterial activity against methicillin-resistant Staphylococcus aureus ATCC 43300 incubated for 24 hrs by serial broth microdilution method; format: functional; conditions: ATCC 43300, 24 h
Method in brief: (§3)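 Growth read by OD600. MRSA in cation-adjusted Mueller–Hinton broth, M. smegmatis in complete 7H9. MIC50 and MIC90 are 50% and 90% growth inhibition versus drug-free controls. Two independent experiments, each in duplicate.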

Enterococcus faecalis [13] = experiment: Antibacterial activity against Enterococcus faecalis ATCC 51299 incubated for 24 hrs by serial broth microdilution method; format: functional, organism-based
Method in brief: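 Broth microdilution in brain heart infusion broth, ~5×10^5 cells/mL log-phase inoculum, serial compound dilutions, 24 h at 37 °C, OD600 read-out. MIC50/MIC90 are the concentrations giving 50%/90% growth inhibition relative to drug-free controls. Two independent experiments in duplicate.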

Streptococcus pneumoniae [14] = experiment: Antibacterial activity against Streptococcus pneumoniae ATCC 49619 incubated for 24 hrs by serial broth microdilution method; format: functional; conditions: ATCC 49619, 24 h
Method in brief: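 Cultured in MH medium plus 3% defibrinated sheep blood at 37 °C, 5% CO2. Log-phase inoculum ~5×10^5 cells/mL was exposed to serial compound dilutions for 24 h. MIC50/MIC90 are relative to drug-free controls. Two independent experiments in duplicate.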

[15] = tested on: Mycolicibacterium smegmatis; experiment: Antibacterial activity against Mycolicibacterium smegmatis MC2 155 incubated for 24 hrs by serial broth microdilution method; format: functional; conditions: MC2 155, 24 h; method in brief: as §3
[16] = tested on: Mycobacterium tuberculosis; experiment: Antibacterial activity against Mycobacterium tuberculosis ATCC 27294 incubated for 7 days by broth dilution method; format: functional; conditions: ATCC 27294, 168 h
Method in brief: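 M. tuberculosis ATCC 27294 in complete 7H9 with 0.05% Tween 80, 0.5% glycerol and 10% ADC. Mid-log cells adjusted to OD600 0.1 and added 1:1 to 2-fold serial compound dilutions (highest 100 μM). Incubated 7 d at 37 °C with shaking at 80 rpm, then OD600 read. Isoniazid positive control. MIC50/MIC90 versus drug-free controls. Biological duplicates.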

Pseudomonas aeruginosa [17] = experiment: Bactericidal activity against Pseudomonas aeruginosa PA14 assessed as reduction in CFU at 1 to 4 times MIC90 incubated for 24 hrs; format: functional, organism-based
Acinetobacter baumannii [18] = experiment: Bactericidal activity against Acinetobacter baumannii ATCC 17961 assessed as reduction in CFU at 1 to 4 times MIC90 incubated for 24 hrs; format: functional; conditions: ATCC 17961, 24 h, read-out: MBC99.9
Klebsiella pneumoniae [19] = experiment: Bactericidal activity against Klebsiella pneumoniae ATCC 13883 assessed as reduction in CFU at 1 to 4 times MIC90 incubated for 24 hrs; format: functional, organism-based
Salmonella enteritidis [20] = experiment: Bactericidal activity against Salmonella enteritidis ATCC 13076 assessed as reduction in CFU at 1 to 4 times MIC90 incubated for 24 hrs; format: functional; conditions: Salmonella enterica subsp. enterica serovar Enteritidis
Escherichia coli [21] = experiment: Bactericidal activity against Escherichia coli BW25113 assessed as reduction in CFU at 1 to 4 times MIC90 incubated for 24 hrs; format: functional, organism-based
Staphylococcus aureus [22] = experiment: Bactericidal activity against methicillin-resistant Staphylococcus aureus ATCC 43300 assessed as reduction in CFU at 1 to 4 times MIC90 incubated for 24 hrs; format: functional; conditions: ATCC 43300, 24 h, read-out: MBC99.9
Enterococcus faecalis [23] = experiment: Bactericidal activity against Enterococcus faecalis ATCC 51299 assessed as reduction in CFU at 1 to 4 times MIC90 incubated for 24 hrs; format: functional, organism-based
Streptococcus pneumoniae [24] = experiment: Bactericidal activity against Streptococcus pneumoniae ATCC 49619 assessed as reduction in CFU at 1 to 4 times MIC90 incubated for 24 hrs; format: functional; conditions: ATCC 49619, 24 h, read-out: MBC99.9
[25] = tested on: Mycolicibacterium smegmatis; experiment: Bactericidal activity against Mycolicibacterium smegmatis MC2 155 assessed as reduction in CFU at 1 to 4 times MIC90 incubated for 24 hrs; format: functional; conditions: MC2 155, 24 h, read-out: MBC99.9
[26] = tested on: Mycobacterium tuberculosis; experiment: Bactericidal activity against Mycobacterium tuberculosis H37Rv assessed as reduction in CFU at 1 to 4 times MIC90 incubated for 7 days; format: functional; conditions: 168 h, read-out: MBC99.9
Method in brief: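 Then plated on complete 7H10 agar for CFU. Inoculum plated at time zero. MBC99.9 is a 1000-fold CFU reduction versus the time-zero inoculum.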

Erythrocyte = experiment: Hemolytic activity in human RBC at 100 uM measured after 1 hr; format: ADME, cell-based
Method in brief: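 Fresh human RBCs were PBS-washed and resuspended to OD600 24, then mixed 1:1 by volume with compound serially diluted in PBS. Incubated 1 h at 37 °C without shaking and centrifuged at 1000g for 15 min. Triton X-100 served as positive control. Run in triplicate.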

CCCCCCCCCCNCc1ccc(CNC(=O)c2csc3nc[nH]c(=O)c23)cc1
IC50 [1]: 25 nM | Activity (Staphylococcus aureus [2]): Active | Activity (Enterococcus faecalis [3]): Active | Activity (Streptococcus pneumoniae [4]): Active | Activity [5]: Active | Activity [6]: Active | MIC50 (Pseudomonas aeruginosa [7]): inactive | MIC90 (Pseudomonas aeruginosa [7]): inactive | MIC50 (Acinetobacter baumannii [8]): > 100 µM | MIC90 (Acinetobacter baumannii [8]): > 100 µM | MIC50 (Klebsiella pneumoniae [9]): inactive | MIC90 (Klebsiella pneumoniae [9]): inactive | MIC50 (Salmonella enteritidis [10]): inactive | MIC90 (Salmonella enteritidis [10]): inactive | MIC50 (Escherichia coli [11]): inactive | MIC90 (Escherichia coli [11]): inactive | MIC50 (Staphylococcus aureus [12]): 6 µM (≈ 2.73 µg/mL) | MIC90 (Staphylococcus aureus [12]): 8.5 µM (≈ 3.86 µg/mL) | MIC50 (Enterococcus faecalis [13]): inactive | MIC90 (Enterococcus faecalis [13]): inactive | MIC50 (Streptococcus pneumoniae [14]): 34 µM (≈ 15.5 µg/mL) | MIC90 (Streptococcus pneumoniae [14]): 56 µM (≈ 25.5 µg/mL) | MIC50 [15]: 13 µM (≈ 5.91 µg/mL) | MIC90 [15]: 18 µM (≈ 8.18 µg/mL) | MIC50 [16]: 22 µM (≈ 10 µg/mL) | MIC90 [16]: 43 µM (≈ 19.5 µg/mL) | MBC99.9 (Pseudomonas aeruginosa [17]): inactive | MBC (Acinetobacter baumannii [18]): > 100 µM | MBC99.9 (Klebsiella pneumoniae [19]): inactive | MBC99.9 (Salmonella enteritidis [20]): inactive | MBC99.9 (Escherichia coli [21]): inactive | MBC (Staphylococcus aureus [22]): 34 µM (≈ 15.5 µg/mL) | MBC99.9 (Enterococcus faecalis [23]): inactive | MBC (Streptococcus pneumoniae [24]): > 100 µM | MBC [25]: 36 µM (≈ 16.4 µg/mL) | MBC [26]: 75 µM (≈ 34.1 µg/mL) | Activity (Erythrocyte): Non-Toxic

Source: ChEMBL document CHEMBL4373727, “Thienopyrimidinone Derivatives That Inhibit Bacterial tRNA (Guanine37-N1)-Methyltransferase (TrmD) by Restructuring the Active Site with a Tyrosine-Flipping Mechanism” (J Med Chem, 2019)
